From paper PMC6045484 (ACS Omega, 2018)
Values after ≈ are worked out from the molar mass of the structure shown.

What was measured:
P. falciparum (D6) = experiment: in vitro antimalarial activity, plasmodial LDH; type: cell-based, Plasmodium falciparum; conditions: Plasmodium falciparum, D6, 72 h, read-out: P. falciparum (D6) IC50
P. falciparum (W2) = experiment: in vitro antimalarial activity, plasmodial LDH; type: cell-based, Plasmodium falciparum; conditions: Plasmodium falciparum, W2, 72 h, read-out: P. falciparum (W2) IC50, CQ-resistant W2 strain, 72 h
How it was run: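 P. falciparum-infected erythrocytes (2% parasitemia, 2% hematocrit) in RPMI 1640 with 10% human serum and 60 μg/mL amikacin. Exposed to test compound dilutions for 72 h at 37 °C under 90% N2/5% O2/5% CO2. LDH measured with Malstat reagent (30 min, room temperature), then NBT/PES for 1 h in the dark, stopped with 5% acetic acid, read at 650 nm. IC50 from dose-response curves.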

[1] = system: SK-MEL, KB, BT-549, SK-OV-3, VERO and LLC-PK1 cells; experiment: cytotoxicity, neutral red uptake assay; type: cell-based, mammalian; conditions: highest test concentration 4760 ng/mL
How it was run: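 Cells seeded at 25 000/well and allowed 24 h to reach confluence. Test compound was then added and incubated 48 h. Viable cells were counted by a modified neutral red uptake method. The panel was four human cancer lines and two noncancerous mammalian kidney lines. Doxorubicin served as positive control and DMSO as negative control.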

[2] = system: L. donovani promastigotes; experiment: in vitro antileishmanial activity, alamarBlue assay; type: cell-based, Leishmania donovani; conditions: Leishmania donovani, 48 h; for IC50: read-out: L. donovani IC50, promastigotes, 48 h; for IC90: read-out: L. donovani IC90, promastigotes, 48 h
C. albicans ATCC90028 = experiment: in vitro antifungal activity; type: cell-based, Candida albicans; conditions: Candida albicans; for IC50: ATCC90028, read-out: C. albicans IC50; for MFC: ATCC90028, read-out: C. albicans MFC; for MIC: ATCC90028, read-out: C. albicans MIC
How it was run: (§1)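 Modified NCCLS broth method in Sabouraud dextrose. Inoculum set by OD630 to 1.5 × 10^3 CFU/mL. Test compound serially diluted in 20% DMSO/saline, duplicate wells, up to 20 μg/mL. Incubated 70–74 h at 35 °C; 530 nm read before and after. IC50 is 50% growth inhibition; MIC is no detectable growth. MFC from clear wells subcultured on agar. Amphotericin B control.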

C. neoformans ATCC90113 = experiment: in vitro antifungal activity; type: cell-based, Cryptococcus neoformans; conditions: Cryptococcus neoformans; for IC50: ATCC90113, read-out: C. neoformans IC50; for MFC: ATCC90113, read-out: C. neoformans MFC; for MIC: ATCC90113, read-out: C. neoformans MIC
How it was run: as §1

A. fumigatus ATCC 90906 = experiment: in vitro antifungal activity; type: cell-based, Aspergillus fumigatus; conditions: Aspergillus fumigatus; for IC50: ATCC90906, read-out: A. fumigatus IC50; for MFC: ATCC90906, read-out: A. fumigatus MFC; for MIC: ATCC90906, read-out: A. fumigatus MIC
How it was run: as §1

SA (ATCC29213) = experiment: in vitro antibacterial activity; type: cell-based; conditions: Staphylococcus aureus; for IC50: ATCC29213, read-out: IC50 (concentration that affords 50% growth inhibition), SA; for MBC: ATCC29213, read-out: MBC (minimum bactericidal concentration), SA; for MIC: ATCC29213, read-out: MIC, SA
How it was run: (§2)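 Test compound serially diluted in 20% DMSO/saline and plated in duplicate, up to 20 μg/mL. Inoculum in cation-adjusted Mueller–Hinton broth, pH 7.3, set by OD630 to 5 × 10^5 CFU/mL. Incubated 16–20 h at 35 °C; 530 nm read before and after. IC50 is 50% growth inhibition; MIC is no detectable growth. MBC from clear wells subcultured on agar. Ciprofloxacin control.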

MRSA (ATCC33591) = experiment: in vitro antibacterial activity; type: cell-based, methicillin-resistant Staphylococcus aureus; conditions: Staphylococcus aureus, ATCC33591|MRSA, read-out: MIC, MRSA
How it was run: as §2

[3] = system: M. intracellulare (ATCC23068); experiment: in vitro antibacterial activity, modified alamarBlue procedure; type: cell-based, Mycobacterium intracellulare; conditions: Mycobacterium intracellulare; for IC50: ATCC23068, read-out: IC50 (concentration that affords 50% growth inhibition), M. intracellulare; for MBC: ATCC23068, read-out: MBC (minimum bactericidal concentration), M. intracellulare; for MIC: ATCC23068, read-out: MIC, M. intracellulare
How it was run: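 Modified alamarBlue microplate method. Test compound serially diluted in 20% DMSO/saline, duplicate wells, up to 20 μg/mL. Inoculum 2.0 × 10^6 CFU/mL in Middlebrook 7H9 with OADC, pH 7.3, containing 5% alamarBlue. Incubated 70–74 h at 37 °C, 10% CO2; fluorescence 544ex/590em read before and after. MIC: no blue-to-pink change. MBC by subculturing blue wells on agar. Ciprofloxacin control.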

Row | SMILES | IC50 (P. falciparum (D6)) | IC50 (P. falciparum (W2)) | cytotoxicity CTX [1] | IC50 [2] | IC90 [2] | IC50 (C. albicans ATCC90028) | MFC (C. albicans ATCC90028) | MIC (C. albicans ATCC90028) | IC50 (C. neoformans ATCC90113) | MFC (C. neoformans ATCC90113) | MIC (C. neoformans ATCC90113) | IC50 (A. fumigatus ATCC 90906) | MFC (A. fumigatus ATCC 90906) | MIC (A. fumigatus ATCC 90906) | IC50 (SA (ATCC29213)) | MBC (SA (ATCC29213)) | MIC (SA (ATCC29213)) | MIC (MRSA (ATCC33591)) | IC50 [3] | MBC [3] | also measured
1 | CCCCCOc1c(OC)cc(NC(C)CCCNC(=O)C(N)Cc2ccccc2)c2nc(C(C)(C)C)ccc12 (stereo not drawn) [compound 97, 2-Amino-N-(4-(2-tert-butyl-6-methoxy-5-(pentyloxy)quinolin-8-ylamino)pentyl)-3-phenylpropanamide] | 2.5 µg/mL (≈ 4.56 µM) | 1.3 µg/mL (≈ 2.37 µM) | NC (NC, not cytotoxic up to 4760 ng/mL (4.76 μg/mL)) | 4 µg/mL (≈ 7.29 µM) | 6.5 µg/mL (≈ 11.8 µM) | > 20 µg/mL | > 20 µg/mL | > 20 µg/mL | 2.29 µg/mL (≈ 4.17 µM) | 2.5 µg/mL (≈ 4.56 µM) | 2.5 µg/mL (≈ 4.56 µM) | > 20 µg/mL | > 20 µg/mL | > 20 µg/mL | 5.81 µg/mL (≈ 10.6 µM) | > 20 µg/mL | 10 µg/mL (≈ 18.2 µM) | 20 µg/mL (≈ 36.4 µM) | 14.9 µg/mL (≈ 27.2 µM) | > 20 µg/mL | MIC [3]: > 20 µg/mL
2 | CCCCCOc1c(OC)cc(NC(C)CCCNC(=O)C(N)Cc2cc3ccccc3[nH]2)c2nc(C(C)(C)C)ccc12 (stereo not drawn) [compound 98, 2-Amino-N-(4-(2-tert-butyl-6-methoxy-5-(pentyloxy)quinolin-8-ylamino)pentyl)-3-(1H-indol-2-yl)propanamide] | > 4.76 µg/mL | > 4.76 µg/mL | NC (NC, not cytotoxic up to 4760 ng/mL (4.76 μg/mL)) | 1.81 µg/mL (≈ 3.08 µM) | 2.93 µg/mL (≈ 4.98 µM) | 18.8 µg/mL (≈ 31.9 µM) | > 20 µg/mL | > 20 µg/mL | 1.21 µg/mL (≈ 2.06 µM) | 2.5 µg/mL (≈ 4.25 µM) | 2.5 µg/mL (≈ 4.25 µM) | > 20 µg/mL | > 20 µg/mL | > 20 µg/mL | 1.95 µg/mL (≈ 3.32 µM) | 10 µg/mL (≈ 17 µM) | 5 µg/mL (≈ 8.51 µM) | 5 µg/mL (≈ 8.51 µM) | 8.47 µg/mL (≈ 14.4 µM) | 20 µg/mL (≈ 34 µM) | MIC [3]: 10 µg/mL (≈ 17 µM)
3 | CCCCCCOc1c(OC)cc(NC(C)CCCNC(=O)C(N)CCSC)c2nc(C(C)(C)C)ccc12 (stereo not drawn) [compound 102, 2-Amino-N-(4-(2-tert-butyl-5-(hexyloxy)-6-methoxyquinolin-8-ylamino)pentyl)-4-(methylthio)butanamide] | 2.8 µg/mL (≈ 5.12 µM) | 2.8 µg/mL (≈ 5.12 µM) | NC (NC, not cytotoxic up to 4760 ng/mL (4.76 μg/mL)) | 5.9 µg/mL (≈ 10.8 µM) | 22 µg/mL (≈ 40.2 µM) | > 20 µg/mL | > 20 µg/mL | > 20 µg/mL | > 20 µg/mL | > 20 µg/mL | > 20 µg/mL | > 20 µg/mL | > 20 µg/mL | > 20 µg/mL | 5.03 µg/mL (≈ 9.2 µM) | 20 µg/mL (≈ 36.6 µM) | 10 µg/mL (≈ 18.3 µM) | 20 µg/mL (≈ 36.6 µM) | 11.2 µg/mL (≈ 20.4 µM) | 20 µg/mL (≈ 36.6 µM) | MIC [3]: 20 µg/mL (≈ 36.6 µM)
4 | CCCCCCOc1c(OC)cc(NC(C)CCCNC(=O)C(N)C(C)CC)c2nc(C(C)(C)C)ccc12 (stereo not drawn) [compound 104, 2-Amino-N-(4-(2-tert-butyl-5-(hexyloxy)-6-methoxyquinolin-8-ylamino)pentyl)-3-methylpentanamide] | 4.76 µg/mL (≈ 9 µM) | 4 µg/mL (≈ 7.56 µM) | NC (NC, not cytotoxic up to 4760 ng/mL (4.76 μg/mL)) | 16 µg/mL (≈ 30.3 µM) | 30 µg/mL (≈ 56.7 µM) | > 20 µg/mL | > 20 µg/mL | > 20 µg/mL | > 20 µg/mL | > 20 µg/mL | > 20 µg/mL | > 20 µg/mL | > 20 µg/mL | > 20 µg/mL | 13.2 µg/mL (≈ 24.9 µM) | > 20 µg/mL | > 20 µg/mL | > 20 µg/mL | > 20 µg/mL | > 20 µg/mL | MIC [3]: > 20 µg/mL
5 | CCCCCCOc1c(OC)cc(NC(C)CCCNC(=O)C(N)Cc2cnc[nH]2)c2nc(C(C)(C)C)ccc12 (stereo not drawn) [compound 105, 2-Amino-N-(4-(2-tert-butyl-5-(hexyloxy)-6-methoxyquinolin-8-ylamino)pentyl)-3-(1H-imidazole-5-yl)propanamide] | 2.4 µg/mL (≈ 4.34 µM) | 1.7 µg/mL (≈ 3.08 µM) | NC (NC, not cytotoxic up to 4760 ng/mL (4.76 μg/mL)) | 3.5 µg/mL (≈ 6.33 µM) | 7 µg/mL (≈ 12.7 µM) | 19.4 µg/mL (≈ 35.1 µM) | > 20 µg/mL | > 20 µg/mL | > 20 µg/mL | > 20 µg/mL | > 20 µg/mL | > 20 µg/mL | > 20 µg/mL | > 20 µg/mL | 2.79 µg/mL (≈ 5.05 µM) | 10 µg/mL (≈ 18.1 µM) | 5 µg/mL (≈ 9.05 µM) | 10 µg/mL (≈ 18.1 µM) | 5.94 µg/mL (≈ 10.7 µM) | 10 µg/mL (≈ 18.1 µM) | MIC [3]: 10 µg/mL (≈ 18.1 µM)
6 | CCCCCCOc1c(OC)cc(NC(C)CCCNC(=O)C(N)Cc2ccccc2)c2nc(C(C)(C)C)ccc12 (stereo not drawn) [compound 106, 2-Amino-N-(4-(2-tert-butyl-5-(hexyloxy)-6-methoxyquinolin-8-ylamino)pentyl)-3-phenylpropanamide] | > 4.76 µg/mL | > 4.76 µg/mL | NC (NC, not cytotoxic up to 4760 ng/mL (4.76 μg/mL)) | 9.89 µg/mL (≈ 17.6 µM) | > 40 µg/mL | > 20 µg/mL | > 20 µg/mL | > 20 µg/mL | 9.83 µg/mL (≈ 17.5 µM) | 20 µg/mL (≈ 35.5 µM) | 20 µg/mL (≈ 35.5 µM) | > 20 µg/mL | > 20 µg/mL | > 20 µg/mL | 10.7 µg/mL (≈ 19 µM) | > 20 µg/mL | 20 µg/mL (≈ 35.5 µM) | 20 µg/mL (≈ 35.5 µM) | 18.1 µg/mL (≈ 32.1 µM) | > 20 µg/mL | MIC [3]: > 20 µg/mL
7 | CCCCCCOc1c(OC)cc(NC(C)CCCNC(=O)C(C)N)c2nc(C(C)(C)C)ccc12 (stereo not drawn) [compound 107, 2-Amino-N-(4-(2-tert-butyl-5-(hexyloxy)-6-methoxyquinolin-8-ylamino)pentyl)-propanamide] | > 4.76 µg/mL | > 4.76 µg/mL | NC (NC, not cytotoxic up to 4760 ng/mL (4.76 μg/mL)) | 17.1 µg/mL (≈ 35.2 µM) | 37.3 µg/mL (≈ 76.7 µM) | > 20 µg/mL | > 20 µg/mL | > 20 µg/mL | > 20 µg/mL | > 20 µg/mL | > 20 µg/mL | > 20 µg/mL | > 20 µg/mL | > 20 µg/mL | > 20 µg/mL | > 20 µg/mL | > 20 µg/mL | > 20 µg/mL | > 20 µg/mL | > 20 µg/mL | MIC [3]: > 20 µg/mL
8 | CCCCCCOc1c(OC)cc(NC(C)CCCNC(=O)C(N)Cc2cc3ccccc3[nH]2)c2nc(C(C)(C)C)ccc12 (stereo not drawn) [compound 108, 2-Amino-N-(4-(2-tert-butyl-5-(hexyloxy)-6-methoxyquinolin-8-ylamino)pentyl)-3-(1H-indol-2-yl)propanamide] | > 4.76 µg/mL | > 4.76 µg/mL | NC (NC, not cytotoxic up to 4760 ng/mL (4.76 μg/mL)) | 19.1 µg/mL (≈ 31.7 µM) | > 40 µg/mL | > 20 µg/mL | > 20 µg/mL | > 20 µg/mL | 5.09 µg/mL (≈ 8.46 µM) | 10 µg/mL (≈ 16.6 µM) | 10 µg/mL (≈ 16.6 µM) | > 20 µg/mL | > 20 µg/mL | > 20 µg/mL | 4.98 µg/mL (≈ 8.27 µM) | > 20 µg/mL | 10 µg/mL (≈ 16.6 µM) | 10 µg/mL (≈ 16.6 µM) | 12.7 µg/mL (≈ 21.2 µM) | 20 µg/mL (≈ 33.2 µM) | MIC [3]: 20 µg/mL (≈ 33.2 µM)
